Source: paper PMC7049346 (Haematologica, 2019)

Experiments:
[1] = test system: K562 cells; conditions: cited from earlier work
[2] = test system: HbSS-Townes mice; experiment: Townes SCD model, 30 days daily oral dosing; format: in vivo; conditions: for percentage of sickled RBC: vehicle 56%
[3] = test system: HbSS-Townes mice; experiment: HbSS-Townes vaso-occlusive crisis model; format: in vivo; conditions: HU 100 mg/kg/day for ten days, P<0.05
[4] = test system: K562 cells; experiment: cGMP induction in K562 cells; format: cell-based, human; conditions: 6 h
Outline: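 Actively growing K562 cells were treated for 6 h with increasing concentrations of the test compound or hydroxyurea. cGMP was measured by non-radioactive enzyme immunoassay using the acetylation protocol, and protein by BCA assay. Data are means±Standard Errors.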

[5] = test system: K562 cells; experiment: Cytotoxicity in K562 cells; format: cell-based, human; conditions: end of 72-h culture
Outline: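 Actively growing K562 cells were cultured for 72 h with increasing concentrations of the test compound. Terminal viability was scored by automated cell counting or trypan-blue exclusion, or by an ATP-based luminescence assay. Apoptosis was checked by Annexin V flow cytometry.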

[6] = test system: K562 cells; experiment: HbF induction in K562 cells; format: cell-based, human; conditions: 72 h
[7] = test system: erythroid cells from CD34+ progenitors of SCD patients; experiment: HbF induction in SCD patient-derived erythroblasts; format: cell-based, human; conditions: 30 μM HU
Outline: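 CD34⁺ progenitors came from the blood or bone marrow of nine SCD donors. Cells grew seven days with 15% BIT 9500, 2 mM L-glutamine, IL-3 (10 ng/mL), IL-6 and SCF (100 ng/mL). CD36⁺ cells were then isolated and grown five days with SCF, IL-3 and EPO (2 UI/mL) plus DMSO, 30 μM hydroxyurea or 10 μM test compound. HbF⁺ cells (%) and HbF MFI were read by PE-anti-HbF FACS, gated LiveDead⁻/GPA⁺/Band3⁺.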

[8] = test system: mice; experiment: Classical fear conditioning model of learning and memory; format: in vivo; conditions: similar dose of both PDE9i
[9] = HU 100 mg/kg, 30 days, not significant

C[C@H](Cc1nc2c(cnn2-c2ccccc2Cl)c(=O)[nH]1)C(F)(F)F [BAY73-6691]
HbF mRNA expression [1]: increased HbF mRNA expression

NC(=O)NO [HU, Hydroxyurea]
percentage of sickled RBC ([2]; HU 25 mg/kg/day, 30 days): 52% | percent F-cells ([2]; HU 25 mg/mL/day (so in the source), 30 days, vehicle 8.4%, not significant): 13% | percentage of sickled RBC ([2]; HU 50 mg/kg/day, 30 days): 49% | percent F-cells ([2]; HU 50 mg/mL/day (so in the source), 30 days, vehicle 8.4%, not significant): 18% | WBC lower than vehicle ([2]; HU 100 mg/kg, 30 days): 21% | reduction of MPO levels ([2]; HU 100 mg/kg, 30 days): 2.1 fold | reduction of lung arginase (compared with IMR-687) ([2]; HU 100 mg/kg, 30 days): less pronounced | reduction of plasma free Hb levels ([2]; HU 100 mg/kg, 30 days): approximately 55% | lung MPO levels ([2]; HU 100 mg/kg, 30 days, HbSS-Townes vehicle 3.1 mU/L, P<0.0001): 1.5 mU/L | plasma bilirubin ([2]; HU 100 mg/kg, 30 days, P<0.01): 5 mg/dL | changes in reticulocyte counts, RBC, hematocrit and Hb (compared with IMR-687) ([2]; HU 100 mg/kg, 30 days, changes in Hb not significant): produced smaller changes | LDH levels [2, 9]: 121 AU | plasma nitrite levels [2, 9]: 1.23 mg/mL | WBC count ([2]; HU 100 mg/kg, 30 days, vehicle 38.2×10^9/L): 3.04e+10 L⁻¹ | Mortality ([2]; HU 100 mg/kg/day): resulted in mortality in mice | percent F cells ([2]; HU 100 mg/kg/day, 30 days, vehicle 8.4%): 29.3% | percent sickled RBC ([2]; HU 100 mg/kg/day, 30 days, vehicle 56.3%): 28.8% | changes in reticulocyte counts, RBC, hematocrit and Hb ([2]; HU 25 and 50 mg/kg, 30 days): only the change in reticulocyte counts was significant | reduction of markers of hemolysis (bilirubin, LDH) ([2]; HU 25 and 50 mg/kg, 30 days): did not produce a significant reduction | lung MPO levels ([2]; lower doses of HU, 30 days): reduced MPO levels in the lungs | microvascular stasis ([3]; 1 h in normoxia, vehicle 33%): 13% | microvascular stasis ([3]; 4 h in normoxia, vehicle 16%): 8% | cGMP induction [4]: increases cGMP in a dose-dependent manner | Cytotoxicity (cell counts) [5]: induction was accompanied by cytotoxicity | HbF induction (ELISA) [6]: induced HbF in a dose-dependent manner | percentage of F-cells (HbF positive) ([7]; five days, DMSO control 13.3%, n=7, P<0.01): 22.2% | intensity of HbF staining (MFI) ([7]; five days, control 6073±1217, n=7, P=0.041): 9744±2805 | Cytotoxicity in patient-derived cultures ([7]; 9 cultures): cytotoxicity induced by HU in 2 cultures

C[C@@H]1CN(Cc2ncccn2)C[C@H]1c1nc2c(cnn2C2CCOCC2)c(=O)[nH]1 [PF-04447943, 6-[(3S,4S)-4-methyl-1-(pyrimidin-2-ylmethyl)pyrrolidin-3-yl]-1-(tetrahydro-2H-pyran-4-yl)-1,5-dihydro-4H-pyrazolo[3,4-d]pyrimidin-4-one, reference compound]
conditioned fear responses [8]: significantly increased conditioned fear responses

Nc1nc(-c2nn(Cc3ccccc3F)c3ncccc23)ncc1C1CC1 [BAY 41-2271]
HbF mRNA expression [1]: increased HbF mRNA expression
